Assays:
[1] = test system: Hepatitis B virus; experiment: Ratio EC50 for PMEA to compound for Hepatitis B virus infected in human HuH7 cells assessed as reduction in viral DNA level treated day 3 to day 8 post transfection by real time quantitative PCR analysis; format: functional, Huh-7
[2] = test system: Human immunodeficiency virus 1; experiment: Ratio EC50 for PMEA to compound for HIV1 clade G isolate 3187 infected in human H9 cells assessed as inhibition of viral replication; format: functional
[3] = test system: Hepatitis B virus; experiment: Ratio EC50 for PMEA to compound for Hepatitis B virus infected in human HepAD38 cells assessed as reduction in viral DNA level after 6 days by real time quantitative PCR analysis; format: functional
[4] = test system: Human immunodeficiency virus 1; experiment: Ratio EC50 for PMEA to compound for HIV1 clade B isolate 2056 infected in human H9 cells assessed as inhibition of viral replication; format: functional
Procedure, shortened: (§1)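 Ratio computed as EC50 of PMEA divided by EC50 of the test compound, both measured against the same clinical isolate in H9 cells.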

[5] = test system: Human immunodeficiency virus 1; experiment: Ratio EC50 for PMEA to compound for HIV1 clade C isolate 2914 infected in human H9 cells assessed as inhibition of viral replication; format: functional; procedure, shortened: as §1
[6] = test system: Human immunodeficiency virus 1; experiment: Ratio EC50 for PMEA to compound for HIV1 clade A/E isolate 2165 infected in human H9 cells assessed as inhibition of viral replication; format: functional; procedure, shortened: as §1
[7] = test system: Human immunodeficiency virus 1; experiment: Ratio EC50 for PMPA to compound for HIV1 clade A/E isolate 2165 infected in human H9 cells assessed as inhibition of viral replication; format: functional
[8] = test system: Human immunodeficiency virus 1; experiment: Ratio EC50 for PMPA to compound for HIV1 clade B isolate 1722 infected in human H9 cells assessed as inhibition of viral replication; format: functional
[9] = test system: Human immunodeficiency virus 1; experiment: Ratio EC50 for PMPA to compound for HIV1 clade B isolate 2101 infected in human H9 cells assessed as inhibition of viral replication; format: functional
[10] = test system: Human immunodeficiency virus 1; experiment: Ratio EC50 for PMPA to compound for HIV1 clade G isolate 3187 infected in human H9 cells assessed as inhibition of viral replication; format: functional
[11] = test system: Human immunodeficiency virus 1; experiment: Ratio EC50 for PMPA to compound for HIV1 clade C isolate 4110 infected in human H9 cells assessed as inhibition of viral replication; format: functional
[12] = test system: Human immunodeficiency virus 1; experiment: Ratio EC50 for PMPA to compound for HIV1 clade F isolate 2338 infected in human H9 cells assessed as inhibition of viral replication; format: functional
[13] = test system: Human immunodeficiency virus 1; experiment: Ratio EC50 for PMPA to compound for HIV1 clade A isolate 4113 infected in human H9 cells assessed as inhibition of viral replication; format: functional

Row | SMILES | Ratio EC50 [1] | Ratio EC50 [2] | Ratio EC50 [3] | Ratio EC50 [4] | Ratio EC50 [5] | Ratio EC50 [6] | Ratio EC50 [7] | Ratio EC50 [8] | Ratio EC50 [9] | Ratio EC50 [10] | Ratio EC50 [11] | Ratio EC50 [12] | Ratio EC50 [13]
1 | Nc1ncnc2c1ncn2CCOCP(=O)([O-])[S-].[Na+].[Na+] (stereo not drawn) | 1.5 | 0.25 | 1.5 | 0.29 | 2.96 | 1.06 | – | – | – | – | – | – | –
2 | C[C@H](Cn1cnc2c(N)ncnc21)OCP(=O)([O-])[S-].[Na+].[Na+] (stereo partly drawn) | – | – | – | – | – | – | 1.5 | 1.35 | 0.51 | 1.25 | 1.54 | 0.2 | 1.25
